Source: PubChem (several laboratories)
TNAP inh hiacc – blocks human TNAP under high phosphate acceptor concentration; purified TNAP, CDP-star luminescence, 1 M DEA; inhibition, % at 20 µM; P05186; 200,000 compounds, 0.03% hits; AID 1135;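 active = over 50% inhibition of tissue-nonspecific alkaline phosphatase at 20 µM in the single-dose screen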;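 note: plate controls were DMSO wells for no effect and EDTA-quenched wells as full inhibition for full effect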
Target sequence (P05186 whole entry, looked up): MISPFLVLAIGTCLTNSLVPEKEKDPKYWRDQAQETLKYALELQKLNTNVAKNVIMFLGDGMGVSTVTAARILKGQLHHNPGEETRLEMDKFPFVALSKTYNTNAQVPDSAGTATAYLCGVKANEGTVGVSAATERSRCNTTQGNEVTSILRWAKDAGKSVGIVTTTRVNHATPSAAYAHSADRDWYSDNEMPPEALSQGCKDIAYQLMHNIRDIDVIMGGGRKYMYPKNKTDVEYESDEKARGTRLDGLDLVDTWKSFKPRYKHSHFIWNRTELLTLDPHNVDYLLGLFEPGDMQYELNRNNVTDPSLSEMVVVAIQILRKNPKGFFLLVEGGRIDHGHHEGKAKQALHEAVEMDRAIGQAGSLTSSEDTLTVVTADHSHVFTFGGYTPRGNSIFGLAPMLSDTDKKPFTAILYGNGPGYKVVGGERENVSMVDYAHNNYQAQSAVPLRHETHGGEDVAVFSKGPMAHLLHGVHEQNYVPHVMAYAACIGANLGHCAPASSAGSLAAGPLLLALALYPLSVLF
zVAD death inh – blocks zVAD induced death of L929 cells | L929 zVAD necroptosis rescue, ATP luminescence, 24 h; with zVAD 60 µM | viability rescue, % at 10 µM | 220,000 compounds, 0.38% hits | AID 1377;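 active = activation, scaled between plate controls, above about 75%, limit read from the data; inactive = activation under that limit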;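 note: 0% = zVAD with DMSO and 100% = DMSO alone without zVAD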
SDO1 yeast rescue – sdo1-depleted yeast growth rescue; S. cerevisiae sdo1-depleted JHY4D growth rescue, OD600 30 h; hits give high values; pdr5 snq2 efflux-pump mutant strain; z-score at 10 µM; 140,000 compounds, 0.21% hits; AID 817;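 active = z-score above 3 at both the 24 hr and the 30 hr optical density reads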;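 note: z-score against mean and SD of all compound wells on the same plate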
TNF death inh – blocks TNF-alpha induced death of Jurkat FADD-/- cells. Jurkat FADD-/- TNF necroptosis rescue, ATP luminescence, 24 h; 0 = TNF only, 100 = no-TNF cells. activation (protection from cell death), % at 10 µM. 220,000 compounds, 0.068% hits;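 active = activation, meaning protection from cell death, of at least 50% relative to plate controls; inactive = activation below 50%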;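 note: necroptosis triggered by 40 ng/mL TNF-alpha added together with compound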
TNAP inh no acc – blocks human TNAP activity with no phosphate acceptor present | P05186 | purified TNAP, CDP-star luminescence, 30 min | inhibition, % at 20 µM | 200,000 compounds, 0.26% hits;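 active = tissue-nonspecific alkaline phosphatase inhibition above about 50% at 20 µM in the single-dose screen, limit read from the data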;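 note: 0% = DMSO negative control and 100% = EDTA positive control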
TNAP act hi DEA – TNAP (human) activation, high acceptor. activation factor at 20 µM. P05186. 200,000 tested, under 10 active. purified TNAP, CDP-star luminescence, 1 M DEA, 30 min; hits give high values; 0 = EDTA background, 1 = DMSO-only activity. AID 1136;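 active = activation factor at least 2 at 20 µM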
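Assay system: human TNAP; Input: enzyme diluted 1/800 final; Reagent: CDP-star luminogenic substrate at 100 µM final; Timing: 30 min, room temperature; Signal: luminescence; Evaluation: TNAP activation factor scaled between EDTA and DMSO control wells.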
sdo1 rescue conf – confirmation of growth rescue in SDO1-depleted yeast, bone marrow failure; AID 949; S. cerevisiae JHY4D (SDO1-depleted) growth rescue, OD600, 30 h; hits give high values; efflux-deficient strain, SNQ2 and PDR5 mutated; OD recovery (no concentration beside the values); shares compounds with SDO1 yeast rescue; 440 compounds, 44% hits;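 active = yeast growth recovered at 30 hours, either rising with dose fitted slope above 0.001 or with average optical density gain above 0.07, some results past the limit were not filed as active; inactive = growth falling with dose or no effect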;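 note: gain in OD600 from 0 h to 30 h averaged across all seven doses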
Starred values were filed as active, the others as inactive. Shown are actives, neighbours in structure and some others; about 0.81% of the full set was active somewhere.

What do the screens show for `Cc1nn(-c2ccccc2)c(C)c1/C=N/NC(=O)c1cc(-c2cccc3ccccc23)n[nH]1`?
TNAP inh hiacc: 0; zVAD death inh: 15; SDO1 yeast rescue: -0.37; TNF death inh: -5; TNAP inh no acc: -12; TNAP act hi DEA: 1

Results for O=C(Nc1cccc(S(=O)(=O)N2CCOCC2)c1)[C@@H]1CCCN1S(=O)(=O)c1ccc(Cl)cc1 ?
TNAP inh hiacc: -4; zVAD death inh: 1; SDO1 yeast rescue: 0.45; TNF death inh: 1; TNAP inh no acc: -10; TNAP act hi DEA: 1

How did CNC(=O)CN(C)S(=O)(=O)c1ccc(F)cc1 do in these assays?
TNAP inh hiacc: -2; zVAD death inh: 0; SDO1 yeast rescue: 0.35; TNF death inh: 0; TNAP inh no acc: -11; TNAP act hi DEA: 1

What do the screens show for `N=c1c2c3c(sc2ncn1CCN1CCOCC1)CCCCC3`?
TNAP inh hiacc: -6; zVAD death inh: -1; SDO1 yeast rescue: 11*; TNF death inh: 1; TNAP inh no acc: -8; TNAP act hi DEA: 1.1; sdo1 rescue conf: 0.042

What do the screens show for `CCCCCCN1C=CC(=C/C=C(\C#N)C(=O)OCC)C=C1`?
TNAP inh hiacc: 30; zVAD death inh: 1; SDO1 yeast rescue: -0.47; TNF death inh: 9; TNAP inh no acc: 18; TNAP act hi DEA: 0.7

Results for CSc1cc(C)n(-c2ccc(Cl)cc2)c(=S)c1C(C)=O ?
TNAP inh hiacc: -9; zVAD death inh: 0; SDO1 yeast rescue: 11*; TNF death inh: -1; TNAP inh no acc: -1; TNAP act hi DEA: 1.1; sdo1 rescue conf: 0.05

How did CCc1c(C(=O)OCc2ccccc2)[nH]c(C)c1C do in these assays?
zVAD death inh: 68; TNF death inh: 0

What do the screens show for `Cc1ccc(S(=O)(=O)N2CCCCC2)cc1NC(=O)COC(=O)Cc1c(F)cccc1Cl`?
TNAP inh hiacc: -6; zVAD death inh: 0; SDO1 yeast rescue: 17*; TNF death inh: 1; TNAP inh no acc: -16; TNAP act hi DEA: 1.1; sdo1 rescue conf: 0.09*

How did C=CCN=C(C)C1=C(O)C(C)OC1=O (stereo unspecified) do in these assays?
TNAP inh hiacc: -5; zVAD death inh: 0; SDO1 yeast rescue: 14*; TNF death inh: 0; TNAP inh no acc: -12; TNAP act hi DEA: 1.1; sdo1 rescue conf: 0.097*

Results for Cc1ccc(C(=O)N(Cc2ccc3c(c2)OCO3)Cc2nc3ccccc3c(=O)[nH]2)cc1 ?
TNAP inh hiacc: -4; zVAD death inh: 0; SDO1 yeast rescue: 8.5*; TNF death inh: -1; TNAP inh no acc: 4; TNAP act hi DEA: 1; sdo1 rescue conf: 0.091*

Results for Nc1cc(-c2ccc(Br)cc2)[nH]n1 ?
TNAP inh hiacc: 7; SDO1 yeast rescue: 5.4*; TNF death inh: 1; TNAP inh no acc: 26; TNAP act hi DEA: 0.9; sdo1 rescue conf: 0.096*

What do the screens show for `CCN1CCN(CC(O)COCCOc2ccc(Br)cc2)CC1` (stereo unspecified)?
TNAP inh hiacc: -3; zVAD death inh: 0; SDO1 yeast rescue: 6.9*; TNF death inh: 2; TNAP inh no acc: -12; TNAP act hi DEA: 1; sdo1 rescue conf: 0.041

How did CC(C)OC(=O)CSc1nnc(-c2cccnc2)n1N do in these assays?
TNAP inh hiacc: 1; zVAD death inh: 0; SDO1 yeast rescue: 0.58; TNF death inh: 0; TNAP inh no acc: 5; TNAP act hi DEA: 1

How did CCCCCCCCCCCCOC(=O)C[N+](C)(C)C do in these assays?
zVAD death inh: 0; TNF death inh: -15

How did O=C(Cc1coc(-c2ccc(F)cc2)n1)Nc1ccccc1 do in these assays?
TNAP inh hiacc: 0; zVAD death inh: 0; SDO1 yeast rescue: 3.2*; TNF death inh: 2; TNAP inh no acc: -8; TNAP act hi DEA: 1; sdo1 rescue conf: 0.041

What do the screens show for `CC(=O)c1c(C)nc2ccc(Cl)cn12`?
TNAP inh hiacc: -4; zVAD death inh: 1; SDO1 yeast rescue: 0.43; TNF death inh: 0; TNAP inh no acc: -7; TNAP act hi DEA: 1

Results for Cc1c(C(=O)N2CCCCC2)sc(NC(=O)C23CC4CC(CC(C4)C2)C3)c1C#N ?
zVAD death inh: 0; TNF death inh: 0

Results for NC(=NC(=O)c1ccccc1)N1N=CCC1c1ccccc1 (stereo unspecified) ?
TNAP inh hiacc: 4; zVAD death inh: 1; TNF death inh: -1; TNAP inh no acc: 0; TNAP act hi DEA: 1

What do the screens show for `O=C(NC(=S)Nc1cccc(NC(=O)c2ccccc2)c1)c1cccc([N+](=O)[O-])c1`?
TNAP inh hiacc: 4; zVAD death inh: 18; SDO1 yeast rescue: -1.3; TNF death inh: 1; TNAP inh no acc: 3; TNAP act hi DEA: 1

What do the screens show for `Cc1nnc(NC(=O)CSc2ncnc3scc(-c4ccccc4)c23)s1`?
TNAP inh hiacc: -4; zVAD death inh: 1; SDO1 yeast rescue: 2.3; TNF death inh: 0; TNAP inh no acc: -10; TNAP act hi DEA: 1; sdo1 rescue conf: 0.087*

What do the screens show for `C=CC[C@@H]1Cc2c(Br)ccc(Br)c2[C@@H](CC=C)N1`?
TNAP inh hiacc: 0; zVAD death inh: 0; SDO1 yeast rescue: 6.5*; TNF death inh: 1; TNAP inh no acc: -1; TNAP act hi DEA: 1; sdo1 rescue conf: 0.1*

Results for Cc1cc(NC(=O)c2noc3c2CCCC3)nn1Cc1ccc(Cl)cc1 ?
TNAP inh hiacc: -2; zVAD death inh: 82*; SDO1 yeast rescue: -1.5; TNF death inh: -1; TNAP inh no acc: -6; TNAP act hi DEA: 1

What do the screens show for `COc1ccc2c(c1)sc(N)[n+]2Cc1cc(C)cc2cccnc12`?
TNAP inh hiacc: -3; zVAD death inh: -1; SDO1 yeast rescue: 9.7*; TNF death inh: -1; TNAP inh no acc: -11; TNAP act hi DEA: 1; sdo1 rescue conf: 0.065

How did COC(CNc1ccc([N+](=O)[O-])c(NCC(OC)OC)c1C#N)OC do in these assays?
zVAD death inh: 0; TNF death inh: -1

Results for COc1cccc(NC(=S)NNC(=O)C(C)n2nc(C)c([N+](=O)[O-])c2C)c1 (stereo unspecified) ?
TNAP inh hiacc: -3; zVAD death inh: 0; SDO1 yeast rescue: 4*; TNF death inh: -3; TNAP inh no acc: -23; TNAP act hi DEA: 1; sdo1 rescue conf: 0.063

What do the screens show for `Cn1c(=O)c2c(nc(NC3CCCCC3)n2CC(O)COc2ccccc2)n(C)c1=O` (stereo unspecified)?
TNAP inh hiacc: -5; zVAD death inh: 0; SDO1 yeast rescue: -0.9; TNF death inh: -4; TNAP inh no acc: -16; TNAP act hi DEA: 1

Results for Cc1cc(C)cc(-n2nnnc2SCC(=O)Nc2nc(-c3ccc(F)cc3)cs2)c1 ?
TNAP inh hiacc: -3; zVAD death inh: 0; SDO1 yeast rescue: 0.7; TNF death inh: -2; TNAP inh no acc: -6; TNAP act hi DEA: 1
